What all share (assay type): functional
Experiment [1] concerns L1210. Put plainly: In-vivo antitumor activity against mouse L1210 cells at 80 mg/kg relative to control.
For experiment [2], the system named is HeLa. The experiment is described as follows: Inhibition of cell cycle traverse in human HeLa cells assessed as mitotic index at 200 ug/ml after 16 hrs. The arrangement: scale not given: the % may be the effect or the level left. An outline of the steps: (§1)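 HeLa cells were plated at 3.5 × 10^5 per 35-mm dish in Eagle's MEM with 10% fetal calf serum and antibiotics the day before. They were then exposed to drug in the same medium with 0.05 µg/mL colcemid for 16 h. Cells were trypsinized, cytocentrifuged onto slides and fixed in 3:1 MeOH–AcOH. The read-out was the mitotic index, mitotic cells as a percentage of cells counted.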

In experiment [3] the test system is HeLa. The experiment is described as follows: Inhibition of cell cycle traverse in human HeLa cells assessed as mitotic index at 100 ug/ml after 16 hrs. The arrangement: scale not given: the % may be the effect or the level left. Put shortly:
as §1

Experiment [4] relates to HeLa. The experiment is described as follows: Growth inhibition of human HeLa cells. The settings on record: read-out: ID50.
For experiment [5], the system named is L1210. The experiment is described as follows: In-vivo antitumor activity against mouse L1210 cells at 100 mg/kg relative to control.
In experiment [6] the test system is L1210. Put plainly: In-vivo antitumor activity against mouse L1210 cells at 60 mg/kg relative to control.
The subject of experiment [7] is L1210. The experiment is described as follows: In-vivo antitumor activity against mouse L1210 cells at 20 mg/kg relative to control.
The subject of experiment [8] is HeLa. Put plainly: Inhibition of cell cycle traverse in human HeLa cells assessed as mitotic index at 50 ug/ml after 16 hrs. Details: scale not given: the % may be the effect or the level left. Put shortly: (§2)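 HeLa cells (3.5 × 10^5) plated the day before in Eagle's MEM with 10% fetal calf serum and antibiotics. Drug added in the same medium with colcemid 0.05 µg/mL, incubated about 16 h. Cells trypsinized, cytocentrifuged onto slides, fixed in 3:1 MeOH-AcOH. Mitotic and interphase cells counted; mitotic index = % of total. Lower index means greater inhibition of cell cycle traverse.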

The subject of experiment [9] is HeLa. Put plainly: Inhibition of cell cycle traverse in human HeLa cells assessed as mitotic index at 25 ug/ml after 16 hrs. Details: scale not given: the % may be the effect or the level left. Put shortly:
as §2

The subject of experiment [10] is HeLa. Put plainly: Inhibition of cell cycle traverse in human HeLa cells assessed as mitotic index at 12.5 ug/ml after 16 hrs. The arrangement: scale not given: the % may be the effect or the level left. Put shortly: as §2

≈ marks a conversion by molar mass, not a printed value.

On to `O=c1[nH]c(=O)n(C2CCCO2)cc1F` (racemic) [TEGAFUR], for which, in the experiment with L1210 [1], the T/C was found to be 102%. Moreover, the Activity with HeLa [2] was determined as 36%; in the experiment on HeLa [3], 60.3%. Moreover, the ED50 with HeLa [4] is 200 µg/mL (≈ 999 µM).

As to `O=c1[nH]c(=O)n([C@@H]2OCC[C@H]2O)cc1F` (relative stereo), the T/C with L1210 [5] was found to be 96%; in the experiment with L1210 [1] it was 98%; with L1210 [6], 108%. The Activity came out at 34.7% with HeLa [2] and 64% in the experiment with HeLa [3].

Take `O=c1[nH]c(=O)n([C@H]2C[C@@H](O)CO2)cc1F` (relative stereo): the figures for the T/C with L1210 [5], with L1210 [1] and with L1210 [6] were 114%, 91% and 106%, respectively. In addition, the results for the Activity in the experiment on HeLa [2] and in the experiment with HeLa [3] were 44% and 63.3%, respectively.

As to `O=c1[nH]cc(F)c(=O)[nH]1` [FLUOROURACIL], the T/C with L1210 [7] is on record as 153%. Besides, the figures for the Activity with HeLa [8], in the experiment with HeLa [9] and with HeLa [10] were 31.7%, 35.8% and 45.7%, respectively.
